Experimental data from different studies.
In brackets after ≈: the same amount, converted by molar mass.
Organism: Pseudomonas aeruginosa
Read-out: microbial growth

`Oc1cc(Cl)ccc1Oc1ccc(Cl)cc1Cl` gave an MIC of > 25 µg/mL.
The MIC of `Cc1cc(/C=C2\Sc3ccccc3N2CCCN2CCC(C)CC2)c2ccccc2[n+]1C.[I-]` is reported as 64 µg/mL (broth dilution; ATCCBAA2108; drug-resistant strain).
With `CCCCCCC#Cc1cncc(-c2nnc(SCc3cc([N+](=O)[O-])cc([N+](=O)[O-])c3)n2C)c1` the MIC was ≥ 20 µg/mL.
`COC(=O)c1cc(-c2cccc(NC(=O)Nc3ccccc3F)c2)on1` has an MIC of > 64 µg/mL (broth dilution; ATCC27853).
`CC1(C)S[C@@H]2[C@H](NC(=O)C(C(=O)O)c3ccccc3)C(=O)N2[C@H]1C(=O)O` (stereo partly drawn) gave an MIC of 50 µg/mL (≈ 132 µM).
The MIC of `COC(=O)c1cc(-c2cccc(NC(=S)Nc3ccc(OC)cc3)c2)on1` is reported as > 64 µg/mL (broth dilution; ATCC27853).
`CCCCCCCCCCCC(=O)OC[C@H]1O[C@@H](n2cc(C)c(=O)[nH]c2=O)C[C@@H]1OC(=O)c1ccc(C(C)(C)C)cc1` gave an MIC of 8 µg/mL (≈ 13.7 µM) (broth dilution).
With `CC1(C)SC2C(NC(=O)C(NC(=O)C3=C(O)CN(c4ccccc4)C3=O)c3ccccc3)C(=O)N2C1C(=O)O` (stereo not drawn) the MIC was 100 µg/mL (≈ 182 µM).
With `CCCCCCNC(=S)Nc1cccc(-c2cc(C(=O)OC)no2)c1` the MIC was > 64 µg/mL (broth dilution; ATCC27853).
The MIC of `CO[C@H]1/C=C/O[C@@]2(C)Oc3c(C)c(O)c4c(O)c(c(/C=N/N5CCN(C)CC5)c(O)c4c3C2=O)NC(=O)/C(C)=C\C=C\[C@H](C)[C@H](O)[C@@H](C)[C@@H](O)[C@@H](C)[C@H](OC(C)=O)[C@@H]1C` is reported as > 64 µg/mL (broth dilution; ATCCBAA2108; drug-resistant strain).
`COC(=O)c1cc(-c2cccc(NC(=O)Nc3cc(OC)ccc3OC)c2)on1` gave an MIC of > 64 µg/mL (broth dilution; ATCC27853).
With `C[n+]1c(/C=C/c2ccc(O)cc2)cc(/C=C2\Sc3ccccc3N2CCCN2CCOCC2)c2ccccc21.[I-]` the MIC was > 64 µg/mL (broth dilution; ATCCBAA2108; drug-resistant strain).
For `COC(=O)c1cc(-c2cccc(NC(=O)Nc3ccc(F)cc3F)c2)on1`, the MIC was > 64 µg/mL (broth dilution; ATCC27853).
`Cc1cc(/C=C2\Sc3ccccc3N2CCCN2CCCCC2)c2ccccc2[n+]1C.[I-]` has an MIC of 64 µg/mL (broth dilution; ATCCBAA2108; drug-resistant strain).
`C[C@@H](O)[C@H]1C(=O)N2C(C(=O)O)=C(S[C@@H]3CN[C@H](C(=O)N(C)C)C3)[C@H](C)[C@H]12` gave an MIC of 2 µg/mL (≈ 5.22 µM).
